Results gathered from unrelated publications.
Each line is one published result; the experiments were not run side by side.
Matrix: plasma

Structure (SMILES) | test system | conditions | measurement | result
Cn1cnc(Cn2c(=O)[nH]/c(=N\c3cc4cn(C)nc4cc3Cl)n(Cc3cc(F)c(F)cc3F)c2=O)n1 | male Sprague-Dawley rat | oral, 25 mg/kg | AUC(0-t) | 515000 ng·h/mL
Cl.Cl.O=C(CCN1CCCCC1)c1ccc(-c2ccc(C(=O)CCN3CCCCC3)cc2)cc1 | Sprague-Dawley rat | oral, 25 mg/kg | AUC(0-t) | 135 ng·h/mL
N=c1c2c(-c3ccccc3)c(-c3ccccc3)n(Cc3ccccc3)c2ncn1[C@H]1CC[C@H](O)CC1 | male Sprague-Dawley rat | intravenous, 2 mg/kg, single dose | AUC(0-inf) | 1700 ng·h/mL
CCC[C@@](N)(CO)CCc1ccc(OCCCCCC(C)C)cc1 | rat | oral, 10 mg/kg | AUC(0-t) | 1440 nM·h
COC(=O)C(NC(=O)c1cn(CCCCCF)c2ccccc12)C(C)(C)C (stereo not drawn) | male Sprague-Dawley rat | subcutaneous, 50 µg/kg | AUC(0-t) | 8.61 ng·h/mL
[2H]C([2H])(c1cc(F)c(F)cc1F)n1c(=O)n(Cc2ncn(C)n2)c(=O)[nH]/c1=N\c1cc2cn(C)nc2cc1Cl | male Sprague-Dawley rat | oral, 25 mg/kg | AUC(0-t) | 451000 ng·h/mL
CC(C)(C)[C@H](NC(=O)[C@H](CCONC(=N)N)NC(=O)Cc1ccc(CNC(=N)N)cc1)C(=O)N[C@@H](CCONC(=N)N)C(=O)NCc1ccc(C(=N)N)cc1 | male Sprague-Dawley rat | intraperitoneal, 2.5 mg/kg | AUC(0-inf) | 9640 ng·h/mL
O=C([O-])C(=O)[O-].[NH-][C@@H]1CCCC[C@H]1[NH-].[Pt+4] (relative stereo) | rat | oral, 10 mg/kg | AUC(0-t) | 111 ng·h/mL
CCCCCn1cc(C(=O)Nc2cccc3ccccc23)c2ccccc21 | male Long-Evans rat | intraperitoneal, 3 mg/kg | AUC(0-t) | 4240 ng·h/mL
CN(C)C(=O)Oc1cc(OC(=O)N(C)C)cc(-c2cc3ccc(O)cc3o2)c1 | male rat | oral, 5 mg/kg | AUC(0-inf) | 26.2 ng·h/mL
CCCCCn1nc(C(=O)Nc2cccc3ccccc23)c2ccccc21 | male Long-Evans rat | intraperitoneal, 3 mg/kg | AUC(0-t) | 304 ng·h/mL
[2H]C([2H])([2H])n1cc2cc(Nc3nc(=O)n(Cc4ncn(C)n4)c(=O)n3Cc3cc(F)c(F)cc3F)c(Cl)cc2n1 | male Sprague-Dawley rat | intravenous, 5 mg/kg | AUC(0-t) | 89900 ng·h/mL
